Results: ChEMBL document CHEMBL1147411, “7-Hydroxynaphthalen-1-yl-urea and -amide antagonists of human vanilloid receptor 1” (Bioorg Med Chem Lett, 2004)

How the values were obtained:
[1] = target: T1, Transient receptor potential cation channel subfamily V member 1 (Homo sapiens, UniProt Q8NER1); assay: Functional antagonistic activity against human vanilloid receptor subtype 1 in HEK293 cell […] as inhibition of agonist-induced increases in intracellular [Ca2+] levels; assay type: cell-based
Outline: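 Fluo-3/AM-loaded hVR1/HEK cells were read by FLIPR. Cells were incubated with compound, then challenged with capsaicin at a concentration giving ~80% maximal response. IC50 came from the inhibition of the capsaicin-induced Ca2+ rise.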

[2] = target: T1, Transient receptor potential cation channel subfamily V member 1; assay: Binding affinity towards cloned human vanilloid receptor subtype 1 in HEK293 cell membranes using [3H]RTX as radioligand
Outline: (§1)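 Human VR1 stably expressed in HEK293 cells. Membranes were made by homogenizing, spinning at 3000 rpm for 10 min, and spinning the supernatant at 18,000 rpm for 20 min. Binding was 60 min at 37 °C with 0.3–0.6 nM [3H]-RTX in HEPES buffer pH 7.4. Samples were ice-cooled, given α-acid glycoprotein, centrifuged, and the pellet counted. Nonspecific binding used 200 nM unlabeled RTX. Percent inhibition calculated; Ki by Cheng–Prusoff.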

[3] = target: T1, Transient receptor potential cation channel subfamily V member 1; assay: Increased [Ca2+] influx in HEK293 cell […] human vanilloid receptor subtype 1; assay type: functional, cell-based
Outline: (§2)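 hVR1/HEK cells on poly-D-lysine-coated plates were loaded with Fluo-3/AM for 1 h after 2 days. Cells received single compound concentrations, and intracellular Ca2+ was read by FLIPR for 3 min. Capsaicin was then added at […] final to fully activate VR1.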

[4] = target: T1, Transient receptor potential cation channel subfamily V member 1; assay: Displacement of [3H]RTX binding to human vanilloid receptor subtype 1 expressed in HEK293 cell membranes at 10 uM; outline: as §1
[5] = target: T1, Transient receptor potential cation channel subfamily V member 1; assay: Increased [Ca2+] influx in HEK293 cell […] human vanilloid receptor subtype 1 (inactive); assay type: functional, cell-based; outline: as §2
[6] = target: T1, Transient receptor potential cation channel subfamily V member 1; assay: Displacement of [3H]-RTX binding to human vanilloid receptor subtype 1 expressed in HEK293 cell membranes (inactive); outline: as §1

T1 sequence (Q8NER1 whole entry): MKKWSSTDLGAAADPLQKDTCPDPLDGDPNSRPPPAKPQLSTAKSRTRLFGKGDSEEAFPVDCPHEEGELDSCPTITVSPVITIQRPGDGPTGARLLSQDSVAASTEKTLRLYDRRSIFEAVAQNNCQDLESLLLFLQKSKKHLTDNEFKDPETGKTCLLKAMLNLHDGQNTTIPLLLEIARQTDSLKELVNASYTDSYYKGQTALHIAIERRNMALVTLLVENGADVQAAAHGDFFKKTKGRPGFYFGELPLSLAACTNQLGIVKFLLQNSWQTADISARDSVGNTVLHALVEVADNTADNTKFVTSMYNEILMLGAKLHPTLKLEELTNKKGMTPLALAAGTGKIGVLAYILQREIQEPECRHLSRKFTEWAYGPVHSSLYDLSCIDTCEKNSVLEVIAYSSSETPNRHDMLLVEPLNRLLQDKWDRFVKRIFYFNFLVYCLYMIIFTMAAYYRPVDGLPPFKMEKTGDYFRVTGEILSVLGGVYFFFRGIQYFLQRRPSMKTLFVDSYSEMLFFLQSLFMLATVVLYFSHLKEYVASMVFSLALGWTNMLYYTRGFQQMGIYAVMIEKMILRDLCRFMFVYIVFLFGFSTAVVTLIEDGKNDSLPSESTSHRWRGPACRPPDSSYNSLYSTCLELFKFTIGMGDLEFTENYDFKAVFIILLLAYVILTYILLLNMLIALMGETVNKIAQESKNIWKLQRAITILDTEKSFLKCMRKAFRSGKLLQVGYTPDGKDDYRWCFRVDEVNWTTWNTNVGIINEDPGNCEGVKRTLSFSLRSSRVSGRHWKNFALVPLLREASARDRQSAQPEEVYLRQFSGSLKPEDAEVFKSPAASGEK

Row | SMILES | IC50 [1] | Ki [2] | further results
1 | O=C(NCCSCc1cccc(C(F)(F)F)c1)N1CCSCC1 |  |  | EC50 [3]: 0.39 µM
2 | O=C(Nc1cccc2ccc(O)cc12)c1ccc(Cl)cc1 | 0.32 µM |  | inhibition [4]: 28%
3 | CC(NC(=O)Nc1cccc2ccc(O)cc12)c1ccc(C(F)(F)F)cc1 (stereo not drawn) |  | 0.004 µM | 
4 | O=C(CCc1ccc(Cl)cc1)Nc1cccc2ccc(O)cc12 | 0.021 µM | 0.0098 µM | 
5 | O=C(NCc1ccc(Cl)c(Cl)c1)Nc1cccc2ccc(O)cc12 | 0.015 µM | 0.002 µM | 
6 | O=C(NCc1ccc(C(F)(F)F)cc1)Nc1cccc2ccc(O)cc12 | 0.004 µM | 0.001 µM | 
7 | O=C(NCc1ccc(F)c(F)c1)Nc1cccc2ccc(O)cc12 |  | 0.007 µM | 
8 | CN(Cc1ccccc1)C(=O)Nc1cccc2ccc(O)cc12 |  |  | IC50 [5]: > 10 µM; Ki [6]: > 10 µM
9 | O=C(Nc1cccc2ccc(O)cc12)N(Cc1ccccc1)Cc1ccccc1 |  |  | IC50 [5]: > 10 µM

Further lines, with some results ahead:

Row | IC50 [1] | Ki [2] | SMILES | further results
10 | 0.027 µM | 0.001 µM | O=C(NCc1ccc(OC(F)(F)F)cc1)Nc1cccc2ccc(O)cc12 | 
11 | 0.017 µM | 0.0046 µM | O=C(CCc1ccc(Cl)c(Cl)c1)Nc1cccc2ccc(O)cc12 | 
12 | 0.09 µM | 0.001 µM | O=C(NCCc1ccc(Cl)c(Cl)c1)Nc1cccc2ccc(O)cc12 | 
13 | 6.3 µM |  | O=C(Nc1cccc2ccc(O)cc12)Oc1ccccc1 | Ki [6]: > 10 µM
14 | 0.1 µM | 0.12 µM | Oc1cc2c(cc1O)CN(C(=S)NCCc1ccc(Cl)cc1)CCC2 [CAPSAZEPINE] | 
15 | 0.045 µM |  | O=C(NCc1ccccc1)Nc1cccc2ccc(O)cc12 | 
16 | 0.77 µM |  | O=C(Cc1ccc(Cl)c(Cl)c1)Nc1cccc2ccc(O)cc12 | 
17 | 0.026 µM | 0.0021 µM | O=C(NCc1cccc(C(F)(F)F)c1)Nc1cccc2ccc(O)cc12 | 
